# Screening results as filed in PubChem BioAssay.
# MsrA inh = bovine MsrA enzyme inhibitors, primary screen, biochemical, absorbance, HTS | Methionine sulfoxide reductase A (Bos taurus) | purified bovine MsrA, absorbance read-out | inhibition, % at 15.5 µM | actives 0.75% (n = 360,000) | AID 651718, 2012; in the data active means inhibition above about 4.5%;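 further: 0% = vehicle wells with enzyme and 100% = reference inhibitor wells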
# GalR3 antag = GalR3 antagonists in HEK293 cells, primary screen, cell-based, fluorescence readout. Galanin receptor type 3 (Homo sapiens), O60755. actives 0.44% (n = 360,000). HEK293 GalR3-CNG cAMP membrane potential fluorescence; galR3 body fused to GalR1 C-terminus. AID 651719, 2012. inhibition, % at 3 µM;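 active means inhibition above the screen-wide average plus 3 SD, cut at about 13% in these data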;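 further: forskolin and galanin both at EC90 stimulate the cells; cAMP rise reported by CNG channel membrane potential dye signal; 0% = forskolin plus galanin with DMSO and 100% = forskolin alone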
# bovine MsrA act = bovine MsrA enzyme activators, primary screen, biochemical, absorbance, HTS; Methionine sulfoxide reductase A (Bos taurus); purified bovine MsrA, absorbance read-out; actives 0.3% (n = 360,000); activation, % at 10.6 µM; in the data active means activation above about 7.5%;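 further: 0% = vehicle and 100% = reference activator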
# NR2E3 ag-1 = NR2E3 agonists in two-hybrid cells, primary screen, cell-based, luminescence, CHO-S, Gal4-NCOR/VP16-NR2E3; luciferase; AID 602229, 2012; actives 0.35% (n = 360,000); Photoreceptor-specific nuclear receptor (Homo sapiens), Q9Y5X4; inhibition of corepressor binding, % at 3.98 µM;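 active means inhibition above the mean of all tested compounds plus 3 SD, cut at about 70% in these data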;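 further: 0% = DMSO with NR2E3 transfected cells and 100% = cells lacking NR2E3 construct; higher means lower luciferase signal from less NR2E3 corepressor binding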
# NadD block = inhibitors of S. aureus NadD, primary screen, biochemical, colorimetric, uHTS | inhibition, % at 20 µM | purified NadD enzyme, colorimetric absorbance read-out | Nicotinate-nucleotide adenylyltransferase NadD (Staphylococcus aureus N315) | actives 0.78% (n = 360,000); in the data active means inhibition above about 26%
# NR2E3 ag-2 = inhibitors of NR2E3-RetCOR corepressor binding, primary screen, NR2E3 agonist project, biochemical, TR-FRET, GST-NR2E3, biotin-RetCOR; 1536-well; inhibition of corepressor binding, % at 4.78 µM; actives 0.12% (n = 320,000); AID 2300, 2010;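 active means percent inhibition above the cutoff of mean plus 3 SD of all tested compounds, set per screening campaign, cut at about 20% in these data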;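 further: 0% = DMSO wells and 100% = biotin wells as full block of FRET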
#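 System: GST-tagged NR2E3 plus biotinylated RetCOR corepressor; Amount: 1.35 nM GST-tagged NR2E3 final; Dosing: single nominal compound dose of 4.8 µM; Schedule: 5 h incubation at 4 °C; Technique: TR-FRET with europium anti-GST and streptavidin-D2, 340 nm excitation; Controls: biotin wells as high control, 0.6% DMSO wells as low control.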
# NR2E3 ag confirm-1 = NR2E3 agonists, confirmation, biochemical, TR-FRET; shares compounds with NR2E3 ag-2; cell-free NR2E3 corepressor release, 5 h; activation (reported as inhibition), % at 3.98 µM; AID 2379, 2010; actives 39% (n = 360); in the data active means activation above about 20%
# PPARg-NCOR2 ctr = agonists of PPARg-NCOR2 corepressor interaction, counter-screen for NR2E3 agonist project, biochemical, TR-FRET. shares compounds with NR2E3 ag-2. actives 45% (n = 360). TR-FRET PPARg-NCOR2 coregulator interaction. AID 504787, 2011. inhibition, % at 3.98 µM; in the data active means inhibition above about 20%;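 further: 0% = DMSO vehicle and 100% = wells without protein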
# NR2E3 ag confirm-2 = NR2E3 agonist confirmation in cells, cell-based, luminescence, CHO-S two-hybrid; shares compounds with NR2E3 ag-1; CHO-S mammalian two-hybrid NR2E3-NCOR, luciferase luminescence; inhibition, % at 3.98 µM; actives 51% (n = 2,300);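 active means average inhibition above a cutoff equal to the mean inhibition of all tested compounds plus one SD, cut at about 70% in these data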;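 further: 0% = DMSO in NR2E3 cells and 100% = DMSO in cells lacking NR2E3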
# GAL4-VP16 luc = GAL4-VP16 reporter modulators, confirmation, counter-screen for NR2E3 agonist project, cell-based, luminescence, CHO-S, high throughput; CHO-S GAL4-VP16 luciferase reporter; inhibition, % at 3.98 µM; actives 29% (n = 2,300); shares compounds with NR2E3 ag-1; AID 624379, 2012;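 active means mean inhibition above a cutoff equal to the average over all tested compounds plus one standard deviation, cut at about 70% in these data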;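 further: luciferase from a UAS reporter driven by GAL4-VP16 transactivation; 0% = DMSO with VP16-transfected cells and 100% = DMSO with cells lacking VP16; higher means less reporter light so more repression of VP16 activity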
# NadD inh conf = inhibitors of S. aureus NadD, confirmation, biochemical, colorimetric, single concentration | shares compounds with NadD block | purified S. aureus NadD, colorimetric enzyme assay | inhibition, % at 20 µM | actives 13% (n = 2,000); in the data active means inhibition mostly above about 42%, no sharp cut-off; inactive means mostly below about 42%
# * hit, by the source's call; / = not tested or not shown. Rows were chosen to be rich in hits. Some 2.5% of all compounds tested hit in one or more screens of this group.
SMILES,MsrA inh,GalR3 antag,bovine MsrA act,NR2E3 ag-1,NadD block,NR2E3 ag-2,NR2E3 ag confirm-1,PPARg-NCOR2 ctr,others
Cc1nc2ccccc2n1CC(O)COc1ccc(Br)cc1 (stereo unspecified),-1,-7,-2,9,-3,-1,/,/,
O=C1c2cccnc2C(Nc2ccccc2)N1Cc1ccco1 (stereo unspecified),1,-4,-3,18,-5,2,/,/,
O=C(CSc1ncnc2c1oc1ccccc12)c1cccs1,1,3,-4,-64,-2,31*,25*,25*,
Cc1cc(N2C(=O)C(O)=C(C(=O)c3cc4ccccc4o3)C2c2ccc(Cl)cc2)no1 (stereo unspecified),1,-8,-1,51,13,29*,35*,39*,NR2E3 ag confirm-2=88*;GAL4-VP16 luc=59
c1ccc2c(c1)-c1cccc3c1c-2cc1ccccc13,/,/,/,/,/,25*,-7,-4,
CC(C)(C)C(=O)Nc1ccc(N=Nc2ccccc2)cc1,2,-4,-10,56,-6,1,/,/,NR2E3 ag confirm-2=26;GAL4-VP16 luc=-23
C=CCNC(=O)c1cc2c(C(F)(F)F)nn(C)c2s1,-1,-4,-3,-13,6,3,/,/,
Cc1ccc(-c2nc(C(=O)NCCCN(C)C)cc3c2[nH]c2ccccc23)cc1,1,4,-2,4,-6,-2,/,/,
COc1ccc(N=Cc2cc(Cc3ccccc3Cl)cc([N+](=O)[O-])c2O)cc1OC,/,/,-14,27,16,0,/,/,
Cc1ccccc1NC(=O)c1sc2nc(N3CCOCC3)c3c(c2c1N)CCCC3,1,3,-8,-89,20,23*,-10,3,
Cc1ccccc1CNc1ncnc2cc(Cl)ccc12,1,-1,-1,6,-6,79*,82*,82*,
O=C(Nc1cccc(Cl)c1)c1nc[nH]c1C(=O)NCCN(CCNC(=O)c1[nH]cnc1C(=O)Nc1cccc(Cl)c1)CCNC(=O)c1[nH]cnc1C(=O)Nc1cccc(Cl)c1,0,0,0,-5,59*,/,/,/,NadD inh conf=9
COCCn1c(C)cc(C2=NNC(=Nc3ccccc3F)SC2)c1C,0,-5,-1,88*,38*,0,/,/,NR2E3 ag confirm-2=57;GAL4-VP16 luc=40;NadD inh conf=17
CCOC(=O)C(CSCC(=O)c1ccc(Cl)cc1)NC(=O)OC(C)(C)C (stereo unspecified),0,0,-6,1,-2,-1,/,/,
O=C1C=C(c2ccccc2Oc2ccccc2)C[C@@H](c2ccc3c(c2)OCO3)C1,0,-6,-1,-43,-1,5,/,/,
CCC1(C)Cc2c(sc3nc(SC)[nH]c(=S)c23)CO1 (stereo unspecified),/,/,/,/,/,22*,-5,48*,
Cc1ccc(S(=O)(=O)NCC(=O)OCC(=O)c2ccc(Br)s2)cc1,0,-2,-4,-14,0,22*,3,10,
O=C1N[C@H](Cc2ccccc2)COC(=O)[C@H](Cc2ccc(F)cc2)C/C=C\C[C@H]1CC(=O)N(CCO)Cc1ccccc1,0,-11,-8,62,-11,/,/,/,NR2E3 ag confirm-2=63;GAL4-VP16 luc=16
Cn1nc(-c2ccccn2)nc2c(=O)n(C)c(=O)nc1-2,0,-11,59*,107*,-3,41*,33*,57*,NR2E3 ag confirm-2=63;GAL4-VP16 luc=64
Cc1ccc(CNC(=O)c2[nH]c(C(F)(F)F)nc2-c2ccccc2)cc1,-1,-5,-3,24,-9,/,/,/,
C=C1CCC[C@]2(C)C[C@H]3OC(=O)C(CNC(C)CC)[C@H]3CC12 (stereo partly specified),1,-10,-8,7,-10,-3,/,/,
Cc1ccc(N2CSC3=C(C#N)C(c4cccs4)CC(=O)N3C2)cc1 (stereo unspecified),1,/,-6,-30,31*,24*,-6,9,NadD inh conf=10
Cc1ccc2c(CN(C)Cc3ccc(Cl)cc3)cc(=O)oc2c1,-1,-9,-2,-43,-1,2,/,/,
COc1cccc(CC(=O)Nc2ccc3c(c2)c(=O)n(C)n3-c2ccc(C(C)(C)C)cc2)c1,0,-3,-1,-1,6,/,/,/,
Cc1ccc(NC(=O)c2cc(C)n(-c3ccccc3)c2C)cc1,0,-4,-2,59,0,-1,/,/,NR2E3 ag confirm-2=37;GAL4-VP16 luc=-34
SMILES,MsrA inh,GalR3 antag,bovine MsrA act,NR2E3 ag-1,NadD block,NR2E3 ag-2,NR2E3 ag confirm-1,PPARg-NCOR2 ctr,others
NC(=O)[C@@H]1CC2(CC(c3cccc(NC(=O)CC(c4ccccc4)c4ccccc4)c3)=NO2)CN1C(=O)c1ccc(Cl)cc1 (stereo partly specified),-1,-6,-4,-21,32*,-4,/,/,NadD inh conf=23
Nc1c(C(=O)NCCc2ccccc2)sc2nc(N3CCOCC3)c3c(c12)CCCC3,0,-2,-8,0,8,27*,3,3,
Cc1ccc(S(=O)(=O)/N=C2/NC(=O)/C(=C/c3ccccc3)S2)cc1,4.6*,-7,-4,12,14,0,/,/,
O=C(COC(=O)CC1CC2CCC1C2)Nc1ccccc1Cl (stereo unspecified),0,2,0,0,-4,/,/,/,
CCc1ccc(/C=N/NC(=O)Cc2ccc(OC)c(OC)c2)s1,3,-4,-4,-37,-3,/,/,/,
COCCCn1c(-c2ccc(Cl)cc2)n[nH]c1=S,-1,-2,-11,-10,2,0,/,/,
CCc1nn(CC(=O)NCCCN2CCN(C)CC2)c(=O)c2cc3sc(C)cc3n12,1,1,-3,7,1,-1,/,/,
COc1ccc(C(=O)Nc2nnc(Cc3ccccc3)s2)c(OC)c1,0,-4,-1,-37,-14,47*,-9,12,
